# hERG rescue: hERG (human) protection from proarrhythmic block. CHO-hERG, FluxOR thallium flux, dofetilide IC70 present. activation (rescue from dofetilide block), less the hit threshold, % at 10 µM. Q12809. actives 0.51% (n = 310,000). AID 1511;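 active = activation above the mean of controls blocked by dofetilide plus 5 SD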;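 note: thallium influx through hERG after potassium depolarization seen as dye fluorescence rise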
# KCNQ1 inh: human KCNQ1 channel inhibition. B-score at 10 µM. actives 1.3% (n = 310,000). P51787. CHO-K1 KCNQ1, FluxOR thallium flux fluorescence; active compounds read high;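 active = compounds whose thallium flux B-score, printed positive for inhibition, exceeds three library SD while starting fluorescence stays within three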;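 note: channel opened by potassium depolarization with thallium stimulus after 20 min compound exposure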
# Kir21 inh: inhibitors of mouse Kir2.1 inward-rectifier potassium channel | P35561 | HEK293-Kir2.1, FluxOR thallium flux fluorescence; active compounds read low | actives 0.85% (n = 310,000) | AID 1672 | B-score at 10 µM;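 active = fluorescence ratio B-score at or below minus 3 SD of library scores, with starting-brightness B-score within 2 SD, cut at about -4.2 in these data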;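 note: channel flux triggered by added potassium and thallium sulfate stimulus; B-score of peak minus minimum fluorescence over baseline after thallium stimulus; more negative B-score means stronger Kir2.1 block with less thallium influx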
# KCNQ1 act: human KCNQ1 channel potentiation or activation; B-score at 10 µM; CHO-K1 KCNQ1, thallium flux FluxOR fluorescence; active compounds read high; actives 0.35% (n = 310,000); P51787; AID 2648;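 active = fluorescence ratio B-score, a plate-corrected score, at least three library SD, with initial intensity B-score within 5 SD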
#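 System: Stable KCNQ1 CHO-K1 line | Incubation: 90 min dye loading and 20 min compound exposure, both at room temperature | Measure: Ratio B score | Medium: Assay buffer for compound exposure, DMSO matched across wells | Compound dosing: Single-concentration screen | Probe or stimulus: K+/Tl+ depolarizing stimulus | Measured by: Kinetic FluxOR fluorescence, 10 s baseline plus 110 s post-stimulus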
# KCNK9 inh: blocks the human KCNK9 two-pore domain potassium channel; B-score at 10 µM; HEK293 KCNK9, FluxOR thallium flux fluorescence; active compounds read low; actives 1.2% (n = 310,000); Q9NPC2;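 active = ratio B-score over 3 SD below the library mean, with starting fluorescence within 5 SD of its mean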;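 note: negative B-score means less thallium flux so channel inhibition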
# KCNK3 block: human KCNK3 channel inhibition, primary screen; actives 0.84% (n = 340,000); B-score at 10 µM; O14649; CHO-KCNK3 thallium flux, FluxOR fluorescence; active compounds read low;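 active = B-score under library mean minus 4 SD, starting fluorescence ratio at most library mean plus 5 SD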;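 note: more negative B-score means stronger inhibition of thallium flux through KCNK3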
# * = called active by the depositor; i = inactive; / = not tested or not shown. An excerpt weighted towards active compounds, which were near 3.8% of everything screened.
SMILES,hERG rescue,KCNQ1 inh,Kir21 inh,KCNQ1 act,KCNK9 inh,KCNK3 block
O=C1NN(c2ccccc2)C(=O)/C1=C\c1cccc(OC(=O)c2cccs2)c1,-3.5,i,0.12,i,i,i
COc1ccc(OC)c(NC(=O)CN(C)CC(=O)Nc2ccccc2Cl)c1,0.3,i,0.34,i,i,i
C=C1[C@@H](C)C2[C@H](Cc3ccccc3)NC(=O)[C@]23OC(=O)CC[C@H](O)CCC[C@H](C)C/C=C/[C@H]3[C@@H]1O (some centres undefined),-10.2,i,-2.94,60*,i,/
CC(=O)N(Cc1c(C)nn(-c2ccccc2)c1Cl)c1ccc(Cl)cc1,-19.0,i,-5.06*,i,i,i
Cc1cc(-n2cnc(-c3cn[nH]c3C)n2)no1,-5.7,i,-0.72,i,i,i
Cc1nnc(SCC(=O)N2CCC(c3noc4ccc(F)cc34)CC2)s1,-11.2,i,0.48,i,i,i
O=c1c2cc(Cl)ccc2nc(-c2ccccc2)n1O,11.3*,i,-0.02,8*,i,i
Cc1ccc(C(=O)OCC(=O)c2c[nH]c3ccccc23)cc1,-4.6,i,2.05,i,i,i
Oc1ccccc1Cn1c(-c2ccccc2O)nc2ccccc21,-11.0,i,0.63,i,i,i
COc1cc2nc(Nc3ccc(F)cc3)nc(N)c2cc1OC,-4.9,i,-5.9*,i,i,i
COCCNC(=O)C/C(C)=N/NC(=O)C(=O)NC1CCCCC1,-3.9,i,0.87,i,i,i
CC(=O)Nc1ccc(NC(=S)Nc2ccccc2)cc1,-8.7,i,0.42,i,i,i
Cc1nn(-c2ccccc2)c(Cl)c1CN(C(=O)CCl)c1ccc(Cl)cc1,-7.9,i,-3.57,i,i,i
O=C(c1ccc(OC2CCN(Cc3ccc(F)cc3)CC2)cc1)N1CCCC1,-5.4,i,-4.21*,i,i,i
Cc1ccc(NC(=O)C2CCN(c3ncnc4sc(C)c(C)c34)CC2)cc1S(=O)(=O)N(C)C,-12.0,i,1.93,i,i,i
COc1ccc(C)cc1Nc1nc(N)c2ccccc2n1,-8.2,i,-4.87*,i,i,i
O=C(COC(=O)c1ccc(Cl)cc1)NC(=O)NC1CCCC1,/,/,/,/,/,i
CNC(=O)c1nnsc1S(=O)(=O)c1ccc(Cl)cc1,-15.3,i,-8.65*,i,i,i
Cc1cccc(C(=O)CC(=O)c2cc(Cl)ccc2O)c1,8.8*,i,-0.19,i,i,i
Clc1cccc(CN2CCC(Cc3ccccc3)CC2)c1,-14.1,i,-7.21*,i,i,i
Fc1ccc(CN2CCC(Cc3ccccc3)CC2)cc1F,-8.7,i,-1.48,i,i,i
O=C(NCc1ccc(F)cc1)c1cc2sccc2n1Cc1ccc(F)cc1,-9.1,i,1.17,i,-10.4*,/
CCOC(=O)c1c(N)sc(C(O)(C(F)(F)F)C(F)(F)F)c1-c1ccccc1,-18.4,i,-0.86,i,-7.53*,i
CC(C)(C)c1ccc(Oc2ccc(N)cn2)cc1,-1.0,i,-0.2,21*,i,i
Cc1nc(NN)nc(NCc2ccccc2)n1,7.1*,i,1.57,i,i,i
CC1Cc2ccccc2N1CC(=O)Nc1ccc2c(c1)OCCCO2 (centres undefined),/,/,/,/,/,i
CN1CCN(c2ccc(NC(=O)c3ccc(Br)o3)cc2)CC1,1.2,i,-0.24,13*,i,i
COc1cc(-c2cc(C(=O)Nc3ccc(O)cc3)c3ccccc3n2)cc(OC)c1OC,-14.9,i,0.89,i,i,i
Cc1c(C(=O)N(C)C2CCCCC2)sc2ncnc(N3CCN(c4ccccc4F)CC3)c12,-7.0,i,-0.42,i,i,i
CCc1ccc(C(C)NC(=S)NC2CCCCC2)cc1 (centres undefined),-3.4,i,-1.01,i,i,i

# Compound activity: PubChem BioAssay, Johns Hopkins Ion Channel Center
